Assay [1] deals with Musca domestica. Nature of the assay: Toxicity against SCR-susceptible Musca domestica (house fly) assessed as mortality compound administered by intrathoracic injection 1 to 2 hr after piperonyl butoxide treatment measured 24 hr post compound treatment relative to ryanodine. The assay is classed as functional.
Assay [2] concerns Musca domestica. Nature of the assay: Toxicity against SCR-susceptible Musca domestica (house fly) assessed as immobility compound administered by intrathoracic injection 1 to 2 hr after piperonyl butoxide treatment measured 4 hr post compound treatment relative to ryanodine. The assay is classed as functional. Summed up: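 Adult female flies pretreated with piperonyl butoxide (5 μg in 0.5 μL acetone, ventral abdomen); 1-2 h later, 0.22 μL ryanoid in DMSO injected into the thorax. Knockdown scored at 4 h and KD50 derived. Ten flies per dose, 1.50-2-fold dose steps, two or more experiments (or single determinations where estimated).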

Assay [3] addresses Ryanodine receptor 3 (Mus musculus) (UniProt A2AGL3). Nature of the assay: Binding affinity to ryanodine receptor in Mus musculus albino Swiss-Webster (mouse) brain relative to ryanodine.
The target in assay [4] is Ryanodine receptor 1 (Oryctolagus cuniculus) (UniProt P11716). Kind of assay: Displacement of [3H]ryanodine from Ca2+-ryanodine receptor in Oryctolagus cuniculus (rabbit) skeletal muscle sarcoplasmic reticulum after 1 hr by competitive inhibition assay in presence of ATP relative to ryanodine. The method in brief: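 Unlabeled ryanoid introduced in DMSO (1% final) before incubation. Filtration, washes in 150 mM KCl/10 mM Hepes pH 7.4. Nonspecific binding: 10 μM dehydroryanodine. IC50 from LIGAND; duplicate experiments.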

Assay [5] shares this target. Nature of the assay: Displacement of [3H]ryanodine from Ca2+-ryanodine receptor in Oryctolagus cuniculus (rabbit) skeletal muscle sarcoplasmic reticulum after 2 hr by competitive inhibition assay relative to ryanodine. Summed up:
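No ATP. […] Ryanoid given in DMSO (1% final). Glass-fiber filtration; three washes with ice-cold buffer a using Tris HCl instead of Hepes. Nonspecific binding with 10 μM dehydroryanodine. IC50 calculated by LIGAND; duplicate experiments.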
(In general: In a radioligand displacement assay an active substance lowers the binding of a labelled ligand.)

Ryanodine receptor 3 (Mus musculus), sequence (A2AGL3 whole entry): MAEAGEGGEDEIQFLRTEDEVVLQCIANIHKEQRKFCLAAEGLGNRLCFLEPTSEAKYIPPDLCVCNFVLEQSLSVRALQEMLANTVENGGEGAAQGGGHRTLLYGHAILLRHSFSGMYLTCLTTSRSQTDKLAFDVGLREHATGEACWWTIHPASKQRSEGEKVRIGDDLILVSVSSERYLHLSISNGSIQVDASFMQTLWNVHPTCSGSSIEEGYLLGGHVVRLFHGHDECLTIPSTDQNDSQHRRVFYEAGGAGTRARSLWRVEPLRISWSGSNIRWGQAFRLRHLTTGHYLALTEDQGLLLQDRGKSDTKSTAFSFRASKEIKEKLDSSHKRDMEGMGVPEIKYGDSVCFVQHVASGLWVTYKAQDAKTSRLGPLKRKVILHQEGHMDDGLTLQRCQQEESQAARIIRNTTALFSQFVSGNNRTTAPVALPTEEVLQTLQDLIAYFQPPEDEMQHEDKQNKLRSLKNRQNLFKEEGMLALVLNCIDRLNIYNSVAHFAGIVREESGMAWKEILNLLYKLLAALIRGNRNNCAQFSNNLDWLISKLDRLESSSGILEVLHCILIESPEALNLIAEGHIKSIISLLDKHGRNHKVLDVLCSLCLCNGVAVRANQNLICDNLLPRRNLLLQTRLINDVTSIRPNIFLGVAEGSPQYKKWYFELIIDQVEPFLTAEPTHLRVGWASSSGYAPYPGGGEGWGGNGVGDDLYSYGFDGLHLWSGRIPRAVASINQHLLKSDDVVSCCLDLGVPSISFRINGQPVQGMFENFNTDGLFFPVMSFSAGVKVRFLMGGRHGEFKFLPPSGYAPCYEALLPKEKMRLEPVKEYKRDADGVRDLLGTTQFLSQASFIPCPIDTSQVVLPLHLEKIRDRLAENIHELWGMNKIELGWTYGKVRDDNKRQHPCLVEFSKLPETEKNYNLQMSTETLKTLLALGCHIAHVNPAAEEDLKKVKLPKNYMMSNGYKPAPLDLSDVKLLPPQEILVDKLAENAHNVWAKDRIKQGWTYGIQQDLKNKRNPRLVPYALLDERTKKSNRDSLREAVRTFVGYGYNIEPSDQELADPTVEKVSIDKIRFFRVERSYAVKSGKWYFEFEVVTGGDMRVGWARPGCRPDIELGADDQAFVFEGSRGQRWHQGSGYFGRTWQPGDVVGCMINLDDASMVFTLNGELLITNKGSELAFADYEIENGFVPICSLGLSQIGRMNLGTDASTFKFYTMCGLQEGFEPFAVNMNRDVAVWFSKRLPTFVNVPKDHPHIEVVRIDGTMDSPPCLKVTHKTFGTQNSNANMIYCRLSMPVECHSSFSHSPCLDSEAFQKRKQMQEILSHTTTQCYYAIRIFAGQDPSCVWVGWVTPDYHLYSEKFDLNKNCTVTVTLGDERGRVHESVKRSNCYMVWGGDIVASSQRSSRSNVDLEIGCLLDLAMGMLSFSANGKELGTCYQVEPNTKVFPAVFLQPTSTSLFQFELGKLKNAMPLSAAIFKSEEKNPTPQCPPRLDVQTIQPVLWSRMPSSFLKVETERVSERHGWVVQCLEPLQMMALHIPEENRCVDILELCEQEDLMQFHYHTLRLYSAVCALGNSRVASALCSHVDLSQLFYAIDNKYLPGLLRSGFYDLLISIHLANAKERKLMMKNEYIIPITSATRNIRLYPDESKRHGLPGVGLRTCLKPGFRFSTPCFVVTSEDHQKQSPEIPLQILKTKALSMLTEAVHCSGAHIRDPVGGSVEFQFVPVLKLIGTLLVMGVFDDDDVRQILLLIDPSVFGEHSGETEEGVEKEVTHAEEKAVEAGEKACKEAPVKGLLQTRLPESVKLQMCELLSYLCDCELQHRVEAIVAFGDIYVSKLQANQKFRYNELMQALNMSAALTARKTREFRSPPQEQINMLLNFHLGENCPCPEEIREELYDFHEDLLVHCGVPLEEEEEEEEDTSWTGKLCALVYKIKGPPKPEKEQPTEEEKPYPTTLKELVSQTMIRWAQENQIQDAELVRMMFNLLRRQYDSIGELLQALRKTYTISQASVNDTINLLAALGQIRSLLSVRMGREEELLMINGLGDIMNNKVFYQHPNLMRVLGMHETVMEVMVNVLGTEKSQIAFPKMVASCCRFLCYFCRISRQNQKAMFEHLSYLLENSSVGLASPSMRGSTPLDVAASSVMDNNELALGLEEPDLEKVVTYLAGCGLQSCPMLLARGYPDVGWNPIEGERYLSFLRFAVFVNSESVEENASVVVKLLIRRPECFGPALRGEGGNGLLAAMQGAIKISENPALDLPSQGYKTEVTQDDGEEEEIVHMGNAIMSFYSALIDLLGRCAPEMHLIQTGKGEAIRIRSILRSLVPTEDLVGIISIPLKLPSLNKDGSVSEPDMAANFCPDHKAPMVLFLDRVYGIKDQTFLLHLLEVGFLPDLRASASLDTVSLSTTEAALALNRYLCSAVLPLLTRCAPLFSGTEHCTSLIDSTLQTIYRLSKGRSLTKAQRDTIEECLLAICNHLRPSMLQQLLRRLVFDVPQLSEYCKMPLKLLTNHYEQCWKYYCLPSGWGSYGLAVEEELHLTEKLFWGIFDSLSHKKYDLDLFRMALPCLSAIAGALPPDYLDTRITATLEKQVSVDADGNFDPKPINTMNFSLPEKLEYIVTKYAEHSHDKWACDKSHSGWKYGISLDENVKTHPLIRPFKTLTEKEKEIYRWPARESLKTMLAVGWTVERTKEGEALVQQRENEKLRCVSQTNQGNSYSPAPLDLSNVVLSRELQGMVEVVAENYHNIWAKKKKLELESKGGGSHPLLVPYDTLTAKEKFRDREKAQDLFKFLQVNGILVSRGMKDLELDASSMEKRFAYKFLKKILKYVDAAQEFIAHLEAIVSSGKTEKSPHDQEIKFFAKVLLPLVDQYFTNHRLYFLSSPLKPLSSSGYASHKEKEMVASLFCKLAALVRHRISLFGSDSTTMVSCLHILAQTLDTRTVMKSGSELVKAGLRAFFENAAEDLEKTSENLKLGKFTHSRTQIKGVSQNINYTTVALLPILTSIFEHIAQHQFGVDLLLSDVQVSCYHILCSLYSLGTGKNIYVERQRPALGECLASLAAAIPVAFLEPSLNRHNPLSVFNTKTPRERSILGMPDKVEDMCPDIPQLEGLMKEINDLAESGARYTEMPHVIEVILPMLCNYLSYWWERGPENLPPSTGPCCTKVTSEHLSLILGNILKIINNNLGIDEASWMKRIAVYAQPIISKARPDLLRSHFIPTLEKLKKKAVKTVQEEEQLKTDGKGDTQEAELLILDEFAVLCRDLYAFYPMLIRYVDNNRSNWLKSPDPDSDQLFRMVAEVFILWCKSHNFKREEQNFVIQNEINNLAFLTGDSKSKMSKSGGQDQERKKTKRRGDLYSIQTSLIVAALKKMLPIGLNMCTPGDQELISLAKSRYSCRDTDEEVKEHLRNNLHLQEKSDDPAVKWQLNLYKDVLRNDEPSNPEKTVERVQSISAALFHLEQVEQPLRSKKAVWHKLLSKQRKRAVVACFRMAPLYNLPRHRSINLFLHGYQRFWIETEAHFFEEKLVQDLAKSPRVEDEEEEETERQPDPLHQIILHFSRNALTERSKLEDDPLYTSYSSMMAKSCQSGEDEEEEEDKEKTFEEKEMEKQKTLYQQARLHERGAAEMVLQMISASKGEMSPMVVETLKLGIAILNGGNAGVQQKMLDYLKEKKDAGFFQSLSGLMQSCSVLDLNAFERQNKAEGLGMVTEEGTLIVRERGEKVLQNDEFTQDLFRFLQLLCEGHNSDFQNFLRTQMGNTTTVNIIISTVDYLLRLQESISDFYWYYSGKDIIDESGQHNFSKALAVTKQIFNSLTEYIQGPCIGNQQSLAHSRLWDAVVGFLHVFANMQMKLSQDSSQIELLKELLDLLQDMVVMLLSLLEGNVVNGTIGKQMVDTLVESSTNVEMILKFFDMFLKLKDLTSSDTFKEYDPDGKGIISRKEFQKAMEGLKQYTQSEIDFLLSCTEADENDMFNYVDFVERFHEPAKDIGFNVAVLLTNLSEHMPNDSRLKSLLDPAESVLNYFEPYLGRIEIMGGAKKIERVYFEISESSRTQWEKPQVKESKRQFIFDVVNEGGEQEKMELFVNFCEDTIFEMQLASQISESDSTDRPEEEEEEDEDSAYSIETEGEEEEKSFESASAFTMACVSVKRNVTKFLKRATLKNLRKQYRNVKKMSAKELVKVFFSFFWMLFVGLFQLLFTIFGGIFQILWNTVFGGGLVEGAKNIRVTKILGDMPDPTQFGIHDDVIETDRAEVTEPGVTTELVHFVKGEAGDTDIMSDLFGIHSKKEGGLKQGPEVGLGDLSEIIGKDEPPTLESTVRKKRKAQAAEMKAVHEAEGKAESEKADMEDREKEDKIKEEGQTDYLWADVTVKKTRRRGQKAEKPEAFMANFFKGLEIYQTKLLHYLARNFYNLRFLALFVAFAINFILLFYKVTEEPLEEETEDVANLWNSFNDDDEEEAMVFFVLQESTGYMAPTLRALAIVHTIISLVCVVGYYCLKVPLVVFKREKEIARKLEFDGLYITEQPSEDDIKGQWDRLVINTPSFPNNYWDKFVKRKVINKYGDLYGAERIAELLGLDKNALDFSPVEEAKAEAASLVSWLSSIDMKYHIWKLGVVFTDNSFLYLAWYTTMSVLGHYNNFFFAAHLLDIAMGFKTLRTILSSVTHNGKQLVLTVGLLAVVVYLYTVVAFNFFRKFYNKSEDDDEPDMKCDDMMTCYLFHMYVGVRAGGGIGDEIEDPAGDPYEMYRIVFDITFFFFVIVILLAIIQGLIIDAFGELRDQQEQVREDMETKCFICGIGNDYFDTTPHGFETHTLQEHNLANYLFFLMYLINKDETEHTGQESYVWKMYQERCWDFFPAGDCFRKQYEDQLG

Take `CC(C)[C@@]1(O)[C@@H](OC(=O)c2ccc[nH]2)/C(=N/O)[C@@]2(C)C[C@]3(O)O[C@]4(C(=O)[C@]13C)[C@H](O)[C@@H](C)CC[C@@]42O`: the Ratio in the assay on Musca domestica [1] was 6; in the assay on Musca domestica [2] it was 2.7; in assay [3], 0.78; in assay [4], 0.88; in assay [5], 0.76.
As for `C=C1CC[C@]2(O)[C@]3(C)C[C@]4(O)O[C@@]2([C@@H]1O)[C@]1(O)O[C@@]3(NNC(=O)c2ccccc2)[C@H](OC(=O)c2ccc[nH]2)[C@](O)(C(C)C)[C@@]14C`, the Ratio with Musca domestica [1] is 40; in the assay on Musca domestica [2], 13; in assay [4], 6.5.
In the case of `C=C1CC[C@]2(O)[C@]3(C)C[C@]4(O)O[C@@]2([C@@H]1O)[C@]1(NNC(N)=O)O[C@@]3(O)[C@H](OC(=O)c2ccc[nH]2)[C@](O)(C(C)C)[C@@]14C`, the Ratio is less than 4 in the assay with Musca domestica [2], 4.4 in assay [4] and 6.1 in assay [5].
As for `CC(C)[C@@]1(O)[C@@H](OC(=O)c2ccc[nH]2)[C@@]2(O)[C@@]3(C)C[C@]4(O)O[C@@]5([C@H](O)[C@@H](CSCCO)CC[C@]35O)[C@@]2(O)[C@]14C`, the Ratio came to 6 in the assay with Musca domestica [1], 5 in the assay with Musca domestica [2] and 0.86 in assay [3].
For `CON[C@@]12O[C@@]3(O)[C@H](OC(=O)c4ccc[nH]4)[C@](O)(C(C)C)[C@]1(C)[C@]1(O)C[C@@]3(C)[C@@]3(O)CC[C@H](C)[C@@H](O)[C@@]32O1`, the Ratio in the assay with Musca domestica [1] came to 2; with Musca domestica [2] it was 1.3.
Take `C=C1CC[C@]2(O)[C@]3(C)C[C@]4(O)O[C@@]2([C@@H]1O)[C@]1(/N=N/c2ccccc2)O[C@@]3(O)[C@H](OC(=O)c2ccc[nH]2)[C@](O)(C(C)C)[C@@]14C`: the Ratio with Musca domestica [2] is 6; in assay [3], 3.6; in assay [4], 6.3; in assay [5] it was 4.7.
Consider `CCCSC[C@H]1CC[C@]2(O)[C@]3(C)C[C@]4(O)O[C@@]2([C@@H]1O)[C@]1(O)[C@@]3(O)[C@H](OC(=O)c2ccc[nH]2)[C@](O)(C(C)C)[C@@]14C`, for which the Ratio with Musca domestica [1] came to 6; with Musca domestica [2], 4; in assay [3], 0.88.
With `CC(C)[C@@]1(O)[C@@H](OC(=O)c2ccc[nH]2)[C@]2(NOCc3ccccc3)O[C@@]3(O)[C@]45O[C@@](O)(C[C@@]2(C)[C@@]4(O)CC[C@H](C)[C@H]5O)[C@]31C`, the Ratio in the assay with Musca domestica [2] was 2; in assay [3], 8.3; in assay [4], 21; in assay [5], 13.
Turning to `CC(C)[C@@]1(O)[C@@H](OC(=O)c2ccc[nH]2)[C@@H](O)[C@@]2(C)C[C@]3(O)O[C@@]4([C@H](O)[C@@H](C)CC[C@@]42O)[C@@H](O)[C@]13C`, the figures for the Ratio in assay [3], in assay [4] and in assay [5] were 5.4, 5.3 and 4.7, respectively.
Regarding `C=C1CC[C@]2(O)[C@]3(C)C[C@]4(O)O[C@@]2([C@@H]1O)[C@]1(O)O[C@@]3(NNC(N)=O)[C@H](OC(=O)c2ccc[nH]2)[C@](O)(C(C)C)[C@@]14C`, the Ratio amounted to 6 with Musca domestica [1], 10 with Musca domestica [2], 6.6 in assay [4] and 10 in assay [5].
With `CC(C)[C@@]1(O)[C@@H](OC(=O)c2ccc[nH]2)C(=O)[C@@]2(C)C[C@]3(O)O[C@]4(C(=O)[C@]13C)[C@H](O)[C@@H](C)CC[C@@]42O` [4,12-SECO-4,12-DIOXORYANODIN], the Ratio in the assay on Musca domestica [1] was 2; in the assay with Musca domestica [2], 0.85; in assay [4], 1.8; in assay [5], 1.6.
As for `C=C1CC[C@]2(O)[C@]3(C)C[C@]4(O)O[C@@]2([C@@H]1O)[C@]1(O)O[C@@]3(NNc2ccccc2)[C@H](OC(=O)c2ccc[nH]2)[C@](O)(C(C)C)[C@@]14C`, the Ratio in the assay with Musca domestica [2] is less than 2; in assay [3] it was 2.5; in assay [4], 6.1; in assay [5], 5.4.
Consider `CC(C)[C@@]1(O)[C@@H](OC(=O)c2ccc[nH]2)[C@@]2(O)[C@@]3(C)C[C@]4(O)O[C@@]5([C@H](O)[C@@H](CSC(C)(C)C)CC[C@]35O)[C@@]2(O)[C@]14C`, for which the values for the Ratio (in the assay on Musca domestica [2]; in assay [3]) were 2 and 0.41, respectively.
